In ChEMBL document CHEMBL1152217, “Affinity labeling of the proteasome by a belactosin A derived inhibitor” (Bioorg Med Chem Lett, 2008):
Active and inactive are the calls of the source. No cut-off for these calls is given here. Residues, ends and D or L forms follow the SMILES beside them. *: point of attachment. Cbz = O=C(OCc1ccccc1)*

Key:
[1] = biological target: T1, Proteasome component C5 (Homo sapiens) (UniProt P20618); assay: Inhibition of MG132 binding to beta-1 subunit of 20S proteasome in human HeLa cells at 1 uM by Western blotting analysis; format: cell-based
T1 sequence (whole entry): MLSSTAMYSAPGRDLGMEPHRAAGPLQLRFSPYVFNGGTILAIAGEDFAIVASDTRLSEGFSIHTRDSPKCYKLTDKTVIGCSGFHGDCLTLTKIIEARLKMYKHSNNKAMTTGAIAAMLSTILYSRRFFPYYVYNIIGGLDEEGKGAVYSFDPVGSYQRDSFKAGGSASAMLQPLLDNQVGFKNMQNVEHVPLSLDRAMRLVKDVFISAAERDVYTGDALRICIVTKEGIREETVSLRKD
In short: (§1)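 Competition in intact HeLa cells. Cells were preincubated 1 h at 37 °C in serum-free medium with various concentrations of MG132, then given 1.0 µM dansyl-KF33955 for another hour. Cells were pelleted, lysed by sonication in urea/thiourea denaturing buffer, and resolved by SDS-PAGE. Remaining β subunit labeling was detected by anti-dansyl immunoblot.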

[2] = Inhibition of chymotrypsin-like activity of 20S proteasome in human erythrocytes
In short: (§2)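 Purified human erythrocyte 20S core particle (100–200 ng) mixed with inhibitors at varied concentrations in 25 mM HEPES pH 7.6, 0.5 mM EDTA, 0.03% SDS; SDS left out for the trypsin-like assay. Started by adding fluorogenic AMC substrate: Suc-LLVY-AMC (chymotrypsin-like), Boc-LRR-AMC (trypsin-like), Z-LLE-AMC (PGPH). Fluorescence read up to 1 h (ex 380, em 460 nm). Activity from slope; IC50 derived.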

[3] = biological target: T2, Proteasome Macropain subunit MB1 (Homo sapiens) (UniProt P28074); assay: Inhibition of MG132 binding to beta5 subunit of 20S proteasome in human HeLa cells at 1 uM by Western blotting analysis; format: cell-based; in short: as §1
T2 sequence (whole entry): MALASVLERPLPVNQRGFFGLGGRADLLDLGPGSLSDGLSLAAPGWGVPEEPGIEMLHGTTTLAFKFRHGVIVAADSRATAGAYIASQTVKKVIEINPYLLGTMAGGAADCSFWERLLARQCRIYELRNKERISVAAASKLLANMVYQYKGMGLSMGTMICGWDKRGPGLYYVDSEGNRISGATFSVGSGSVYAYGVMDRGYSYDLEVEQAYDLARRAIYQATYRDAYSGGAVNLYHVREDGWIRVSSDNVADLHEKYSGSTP

[4] = Inhibition of PGPH catalytic activity of 20S proteasome in human erythrocytes; in short: as §2
[5] = Inhibition of trypsin-like activity of 20S proteasome in human erythrocytes; in short: as §2
HeLa = assay: Growth inhibition of human HeLa cells after 48 hrs by MTT assay; format: functional, cell-based
In short: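 HeLa cells grown in RPMI 1640 with 10% heat-inactivated fetal calf serum plus penicillin/streptomycin under 5% CO2. Inhibitors added at various concentrations for 48 h. Viability by MTT, absorbance at 570 nm. IC50 taken from growth inhibition.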

[6] = biological target: T2, Proteasome Macropain subunit MB1 (Homo sapiens); assay: Binding affinity to 20S proteasome beta5 subunit in human erythrocyte at 1 uM after 1 hr by Western blotting analysis
In short: (§3)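 Purified human erythrocyte 20S core particle solution incubated with 1.0 µM dansyl-KF33955 for various times, then diluted directly in 2× denaturing buffer (urea/thiourea/CHAPS/Triton, pH 8.8). Proteins resolved by SDS-PAGE and transferred to PVDF. Labeled β subunits detected by immunoblot with anti-dansyl monoclonal antibody and ECL.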

[7] = biological target: Proteasome Macropain subunit (Homo sapiens) (UniProt P49721); assay: Binding affinity to 20S proteasome beta2 subunit in human erythrocyte at 1 uM after 0.5 hr by Western blotting analysis; in short: as §3
[8] = biological target: Proteasome Macropain subunit (Homo sapiens) (UniProt P49721); assay: Binding affinity to 20S proteasome beta2 subunit in intact human HeLa cells at 1 uM by Western blotting analysis; format: cell-based; conditions: TDE = time-dependent effect
In short: (§4)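 Intact HeLa cells (RPMI 1640, 10% FCS) incubated with 1.0 µM dansyl-KF33955 at 37 °C in serum-free medium for varying times. Cells were pelleted, put in urea/thiourea denaturing buffer at 4 °C and sonicated. Lysates were run on SDS-PAGE and blotted to PVDF. Labeled β subunits were detected with anti-dansyl monoclonal antibody and ECL.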

[9] = biological target: T1, Proteasome component C5 (Homo sapiens); assay: Binding affinity to 20S proteasome beta-1 subunit in intact human HeLa cells at 1 uM by Western blotting analysis; format: cell-based; conditions: TDE = time-dependent effect; in short: as §4
[10] = biological target: T1, Proteasome component C5 (Homo sapiens); assay: Binding affinity to 20S proteasome beta-1 subunit in human erythrocyte at 1 uM after 1 hr by Western blotting analysis; in short: as §3
[11] = biological target: Proteasome Macropain subunit (Homo sapiens) (UniProt P49721); assay: Binding affinity to 20S proteasome beta2 subunit in human erythrocyte at 1 uM after 1 hr by Western blotting analysis; in short: as §3
[12] = biological target: Proteasome Macropain subunit (Homo sapiens) (UniProt P49721); assay: Binding affinity to 20S proteasome beta2 subunit in human HeLa cell extract at 1 uM by Western blotting analysis; format: cell-free
In short: (§5)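 26S proteasome extract from HeLa cells at 50–80% confluency. Cells were washed in ice-cold PBS and resuspended in pH 7.5 Tris buffer with sucrose, MgCl2, EDTA, DTT and 1 mM ATP. They were permeabilized with 0.025% digitonin for 5 min on ice, and the cytosol was recovered at 15,000g. The extract was labeled with 1.0 µM dansyl-KF33955 for various times, diluted in 2× denaturing buffer, resolved by SDS-PAGE and immunoblotted with anti-dansyl antibody.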

[13] = biological target: Proteasome subunit beta type-5 (Homo sapiens) (UniProt P28074); assay: Binding affinity to 20S proteasome beta5 subunit in human erythrocyte at 1 uM after 0.5 hr by Western blotting analysis
[14] = biological target: Proteasome Macropain subunit (Homo sapiens) (UniProt P49721); assay: Inhibition of clasto-lactacystin binding to beta2 subunit of 20S proteasome in human HeLa cells at 1 uM by Western blotting analysis; format: cell-based
[15] = biological target: T1, Proteasome component C5 (Homo sapiens); assay: Binding affinity to 26S proteasome beta-1 subunit in human HeLa cell extract at 1 uM by Western blotting analysis; format: cell-free; in short: as §5
[16] = biological target: Proteasome Macropain subunit (Homo sapiens) (UniProt P49721); assay: Binding affinity to 20S proteasome beta2 subunit in human erythrocyte at 1 uM by Western blotting analysis; in short: as §3
[17] = biological target: T2, Proteasome Macropain subunit MB1 (Homo sapiens); assay: Inhibition of clasto-lactacystin binding to beta5 subunit of 20S proteasome in human HeLa cells at 1 uM by Western blotting analysis; format: cell-based
[18] = biological target: T2, Proteasome Macropain subunit MB1 (Homo sapiens); assay: Binding affinity to 20S proteasome beta5 subunit in intact human HeLa cells at 1 uM by Western blotting analysis; format: cell-based; conditions: TDE = time-dependent effect; in short: as §4
[19] = biological target: T2, Proteasome Macropain subunit MB1 (Homo sapiens); assay: Binding affinity to 20S proteasome beta5 subunit in human HeLa cell extract at 1 uM by Western blotting analysis; format: cell-free; in short: as §5
[20] = biological target: T1, Proteasome component C5 (Homo sapiens); assay: Binding affinity to 20S proteasome beta-1 subunit in human erythrocyte at 1 uM by Western blotting analysis; in short: as §3
[21] = biological target: T2, Proteasome Macropain subunit MB1 (Homo sapiens); assay: Binding affinity to 20S proteasome beta5 subunit in human erythrocyte at 1 uM by Western blotting analysis; in short: as §3
[22] = biological target: T1, Proteasome component C5 (Homo sapiens); assay: Binding affinity to 20S proteasome beta-1 subunit in human erythrocyte at 1 uM after 0.5 hr by Western blotting analysis; in short: as §3

Sequence of Proteasome Macropain subunit (Homo sapiens) (P49721 whole entry): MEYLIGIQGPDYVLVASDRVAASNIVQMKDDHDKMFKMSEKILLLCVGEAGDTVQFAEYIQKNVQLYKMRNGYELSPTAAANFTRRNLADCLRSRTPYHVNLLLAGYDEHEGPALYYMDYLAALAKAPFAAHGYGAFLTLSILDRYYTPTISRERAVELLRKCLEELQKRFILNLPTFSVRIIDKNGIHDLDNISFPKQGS

Row | Compound | Activity [1] | IC50 [2] [nM] | Activity [3] | IC50 [4] [nM] | IC50 [5] [nM] | IC50 (HeLa) [nM] | Activity [14] | Activity [17] | further results
1 | CC(C)C[C@@H](C=O)NC(=O)[C@H](CC(C)C)NC(=O)[C@H](CC(C)C)NC(=O)OCc1ccccc1 [MG-132] (Cbz-Leu-Leu-Leu-aldehyde) | Active | 11 | Active | 120 | 2100 | – | – | – | –
2 | CC[C@H](C)[C@@H]1C(=O)O[C@H]1C(=O)N[C@H]1C[C@H]1C[C@H](NC(=O)[C@H](C)N)C(=O)OCc1ccccc1 | – | 340 | – | 3700 | 450 | 500 | – | – | –
3 | CC[C@H](C)[C@@H]1C(=O)O[C@H]1C(=O)N[C@H]1C[C@H]1C[C@H](NC(=O)[C@H](C)N)C(=O)O [BELACTOSIN A] | – | 820 | – | 14000 | 4900 | 37000 | – | – | –
4 | CC[C@H](C)[C@@H]1C(=O)O[C@H]1C(=O)N[C@H]1C[C@H]1C[C@H](NC(=O)[C@H](C)NC(=O)CCCCCNS(=O)(=O)c1cccc2c(N(C)C)cccc12)C(=O)OCc1ccccc1 | Active | 29 | Active | 150 | 2100 | 9800 | Active | Active | Activity [6]: Active; Activity [7]: Active; Activity [8]: tde; Activity [9]: tde; Activity [10]: Active; Activity [11]: Active; Activity [12]: Active; Activity [13]: Active; Activity [15]: Active; Activity [16]: Active; Activity [18]: tde; Activity [19]: Active; Activity [20]: Active; Activity [21]: Active; Activity [22]: Active
5 | CC(C)[C@H](O)[C@]12NC(=O)[C@H](C)[C@@H]1OC2=O | – | 29 | – | 8300 | 690 | – | Active | Active | –
